Assay outcomes from PubChem BioAssay.
In the library only some 1.7% were active in any assay of this set; here they are far more common.
DNMT1 inh: DNMT1 (human) enzyme inhibition; actives 0.83% (n = 360,000); inhibition (reported as % activation of signal), % at 10 µM; DNMT1 molecular beacon, Hinp1I cleavage, fluorescence; P26358; in the data active means inhibition above about 50%
SUMO1-SIM PPI: alters human SUMO1 binding to SIM partners. inhibition, % at 20 µM. SUMO1 binding to a labelled peptide, TR-FRET, 1 h. AID 602429. actives 0.33% (n = 360,000); in the data active means inhibition above about 37%
Target sequence (P63165 whole entry, looked up): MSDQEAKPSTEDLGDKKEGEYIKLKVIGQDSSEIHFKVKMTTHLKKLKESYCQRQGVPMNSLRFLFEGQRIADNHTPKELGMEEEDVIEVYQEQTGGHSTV
LMPTP block: blocks human LMPTP phosphatase. AID 651560. recombinant LMPTP-A, OMFP fluorogenic substrate, fluorescence intensity. actives 0.22% (n = 360,000). inhibition, % at 20 µM;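 active means compounds that cut the enzyme signal by at least half of the control window in the single-dose screen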;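 further: plate controls were DMSO wells with enzyme plus substrate for no effect and substrate without enzyme for full effect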
Target sequence (P24666 whole entry, looked up): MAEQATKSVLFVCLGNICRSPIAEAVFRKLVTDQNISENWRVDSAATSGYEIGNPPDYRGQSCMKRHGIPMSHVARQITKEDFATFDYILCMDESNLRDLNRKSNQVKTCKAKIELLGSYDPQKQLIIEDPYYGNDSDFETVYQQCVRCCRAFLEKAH
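Test system: LMPTP-A, protein tyrosine phosphatase of low molecular weight; Input: 0.625 nM enzyme; Incubation: 50 min dark incubation at room temperature; Signal: endpoint fluorescence intensity from OMFP dephosphorylation; Read-out basis: % inhibition versus control wells.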
Scp1 inh: blocks human Scp-1 phosphatase activity; Q9GZU7; inhibition, % at 20 µM; actives 0.88% (n = 340,000); Recombinant Scp1, phosphopeptide, malachite green phosphate absorbance;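 active means inhibition above about 50% at 20 µM, limit read from the data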;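 further: plate controls were DMSO wells with enzyme for no effect and wells lacking enzyme for full effect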
Target sequence (Q9GZU7 76-261 limits assumed): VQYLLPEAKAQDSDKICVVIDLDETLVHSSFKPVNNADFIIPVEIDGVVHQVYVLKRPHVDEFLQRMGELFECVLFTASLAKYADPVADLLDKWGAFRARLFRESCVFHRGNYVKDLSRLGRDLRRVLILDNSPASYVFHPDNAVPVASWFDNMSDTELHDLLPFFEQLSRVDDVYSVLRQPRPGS
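Material – SCP-1 phosphatase catalytic domain, residues 76-261 · Buffer or medium – Acidic Tris acetate buffer with magnesium and detergent · Also added – Phospho 17-mer peptide substrate · Compound – single 20 µM dose, 1% DMSO · Times – 45 min room-temperature reaction, 5 min colour, 30 min stabiliser · Technique – Phosphate-binding colour reagent, absorbance read at 630 nm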
STEP block: STEP (human) phosphatase inhibition; recombinant STEP, OMFP fluorogenic substrate, fluorescence; inhibition, % at 20 µM; P54829; actives 0.25% (n = 360,000); AID 588621;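 active means inhibition at 20 µM, scaled per plate between control wells, above about 37%, limit read from the data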;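 further: 0% = DMSO with enzyme and substrate and 100% = substrate only without enzyme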
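Assay system: isolated STEP enzyme. Buffer or medium: pH 6.0 Bis-Tris with DTT and Tween 20. Also added: fluorogenic phosphatase substrate OMFP at 25 µM final. Dosing: 20 µM, 1% DMSO. Timing: 20 min reaction, room temperature, in the dark. Measured by: fluorescence intensity, excitation 480 nm, emission 540 nm. Evaluation: normalized % inhibition.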
Scp-1 conf: Scp-1 (human) inhibition, single-dose confirmed; recombinant SCP-1 catalytic domain, phosphate release, malachite green absorbance; inhibition, % at 20 µM; AID 540281; shares compounds with Scp1 inh; actives 61% (n = 2,500);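 further: plate controls were DMSO with enzyme for no effect and buffer wells lacking enzyme for full effect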
MG interference: counter-screen for Scp-1 inhibitors: colorimetric interference; Colorimetric interference counterscreen, malachite green absorbance 630 nm; shares compounds with Scp1 inh; 2,500 tested, under 10 active; apparent inhibition (interference), % at 20 µM;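 further: compounds added after enzyme reaction finished so only phosphate colour detection is probed; plate controls were DMSO wells with completed Scp-1 reaction for no effect and substrate wells lacking enzyme for full effect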
Scp1 DSF: validation of human Scp-1 inhibitors by thermal shift binding; shares compounds with Scp1 inh; Recombinant SCP1, Sypro Orange thermal shift Tm; thermal shift relative to vanadate control, % at 40 µM; actives 25% (n = 1,500);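 active means substances whose mean melting-temperature shift, as a percentage of the reference inhibitor's shift, reaches about 5.3%, limit read from the data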;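 further: 0% = Tm of DMSO wells and 100% = Tm with sodium orthovanadate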
Beacon interf DR: beacon fluorescence artifact, dose response counter-screen; shares compounds with DNMT1 inh; molecular beacon fluorescence, spectral interference counter-screen; IC50, µM; 200 tested, under 10 active; call rule not given here
DNMT1 inh conf: DNMT1 inhibition confirmation, single concentration; shares compounds with DNMT1 inh; DNMT1 molecular beacon HinP1I cleavage, fluorescence; inhibition, % at 10 µM; actives 8% (n = 2,300); AID 602385;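 active means average inhibition of at least 30% in the single-concentration confirmation test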
Beacon interf: counter-screen for DNMT1 inhibitors: spectral interference; shares compounds with DNMT1 inh; DNMT1 molecular beacon spectral interference counterscreen, fluorescence 485/520; activation (fluorescence interference), % at 10 µM; actives 1% (n = 2,300); AID 602387;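 active means activation of at least 30% at 10 µM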;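 further: DNMT1 catalytic domain with a HinP1I cleavage step and a FAM/dabcyl DNA beacon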
Numbers without * were called inactive; . = no result shown.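 How the source made its calls, unless noted: active means inhibition of at least 30% at 20 µM; inactive means the rest.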

SMILES	DNMT1 inh	SUMO1-SIM PPI	LMPTP block	Scp1 inh	STEP block	Scp-1 conf	MG interference	Scp1 DSF	DNMT1 inh conf	Beacon interf	others
CCN(c1ccccc1)S(=O)(=O)c1ccc2[nH]cc(C(=O)N3CCOCC3)c(=O)c2c1	14	-2	0	52*	13	40*	-4	-5	.	.
COc1cccc(OCc2ccc(Cn3nc(NC(=O)NCCc4ccc(OC)c(OC)c4)c4ccccc43)cc2)c1	-13	7	3	.	3	.	.	.	.	.
C=CCC(=O)N1CCCC(CO)(Cc2ccc(F)cc2F)C1 (configuration not stated)	4	1	-2	-5	-3	.	.	.	.	.
CC(C)c1ccc(NC(=O)C2(C)Cc3c(-c4ccc(C(N)=O)cc4)ccnc3O2)cc1 (configuration not stated)	-1	2	1	.	-1	.	.	.	.	.
COc1ccc2[nH]c(C)c(-c3csc(N)n3)c2c1	82*	6	-1	-1	2	.	.	.	2	9
CCOC(=O)N1CCN(C(C(=O)NC2CCCC2)c2ccco2)CC1 (configuration not stated)	.	-6	0	.	.	.	.	.	.	.
Cc1ccc(Cl)cc1Nc1nc(-c2sc(NC(=O)c3ccco3)nc2C)cs1	-32	1	1	0	-1	.	.	.	.	.
O=C(N=Nc1c(O)[nH]c2ccc([N+](=O)[O-])cc12)c1cc(-c2ccccc2Cl)nc2ccccc12	95*	21	80*	95*	85*	77*	-8	8.8*	-2	-20
O=C1c2ccccc2C(=O)N1C1C=CC=CC=C1	4	-11	-1	.	-3	.	.	.	.	.
O=Cc1ccc2oc3nc4n(c(=O)c3c(=O)c2c1)CCCS4	94*	25	45	80*	5	67*	-11	-4	-4	-1
CN(CC(=O)Nc1c(Cl)cccc1Cl)C(=O)c1cccc(-n2cccc2)c1	69*	18	10	84*	1	48*	-27	1	-1	1
Cn1ccnc1C(OC(=O)c1ccccc1)C(F)(F)F (configuration not stated)	-1	5	-1	-7	4	.	.	.	.	.
O=C(OCc1cc(=O)n2c(n1)sc1ccccc12)c1ccc2c(=O)n3c(nc2c1)CCC3	102*	29	39	72*	10	53*	-13	-2	6	-1
O=C(O)c1cccc(-n2cccc2/C=C2/NC(=O)N(Cc3ccccc3F)C2=O)c1	81*	-8	6	52*	7	75*	1	0	1	1
O=C(Nc1cc(-c2ccccc2)nn1-c1ccccc1)c1ccccc1F	8	4	1	-9	0	.	.	.	.	.
CSc1ccc(/C=C(\C(=O)O)c2ccc(S(=O)(=O)N3CCCC3)s2)cc1	86*	-3	19	69*	2	68*	-13	5.6*	11	3
COc1ccc(C)cc1N=Nc1ccc(O)c2ncccc12	7	-22	5	-4	4	.	.	.	.	.
CN(C)C(CNC(=O)c1cc(-c2ccco2)nc2ccccc12)c1ccccc1 (configuration not stated)	86*	-8	34	70*	5	55*	-12	13*	46*	-2	Beacon interf DR=>99
COc1ccc(S(=O)(=O)Nc2ccc3c(c2)C(=O)N([C@@H](C)CO)C[C@H](C)[C@H](CN(C)CC2CC2)O3)cc1	2	-4	0	-5	-1	.	.	.	.	.
COc1ccc(C(CC(=O)N2CCCC(C)C2)c2c(OC)cc(OC)c3c(-c4ccccc4)cc(=O)oc23)cc1 (configuration not stated)	89*	8	15	58*	3	62*	-14	-9	1	-5
COCCNC(=O)CCn1nc(-c2ccc(C)cc2)ccc1=O	0	-3	-1	-6	1	.	.	.	.	.
COc1cccc(NC(=O)c2cccnn2)c1	0	2	1	-7	-1	.	.	.	.	.
COc1ccc2c(c1)C(=NNC(=O)c1ccccn1)c1cc(OC)ccc1-2	88*	10	29	81*	31	62*	-13	0	2	-3
CC(C)NC(=O)C(=O)Nc1ccc2c(c1)N(S(=O)(=O)c1cccs1)CCC2	-4	-3	0	-12	-1	.	.	.	.	.
CCn1c2ccccc2c2nnc(SCC(N)=O)nc21	-1	-10	-1	-1	2	.	.	.	.	.
SMILES	DNMT1 inh	SUMO1-SIM PPI	LMPTP block	Scp1 inh	STEP block	Scp-1 conf	MG interference	Scp1 DSF	DNMT1 inh conf	Beacon interf	others
O=C(NCCCc1ccccc1)c1ccc([N+](=O)[O-])cc1Cl	-1	-34	0	0	-2	.	.	.	.	.
O=C(NCCCO)c1cc([N+](=O)[O-])cc2c1C=Cc1ccccc1O2	-7	-27	-2	98*	-1	-3	-7	.	.	.
O=C(C[C@H]1C=C[C@H](NC(=O)c2ccccn2)[C@@H](CO)O1)NCc1cc(F)cc(F)c1	.	0	-2	.	.	.	.	.	.	.
CCc1ccc(OCC(=O)N/N=C\c2ccco2)c([N+](=O)[O-])c1	81*	-10	10	80*	7	47*	-20	2	8	6
Cc1ccc(-c2nn(-c3ccccc3)cc2C=C2SC(=S)N(CCS(=O)(=O)O)C2=O)cc1	76*	72*	82*	.	5	.	.	.	107*	-14	Beacon interf DR=>99
COc1ccc(NC(=O)CN(C)C(=O)c2cc(-c3ccco3)nc3ccccc23)cc1	99*	10	45	73*	10	61*	-18	7.4*	23	-3	Beacon interf DR=>99
COc1cccc(NC(=O)CCNC(=O)C2CCN(S(=O)(=O)c3ccc(F)cc3)CC2)c1	-2	-5	-1	-7	-2	.	.	.	.	.
CCCc1n(CC(O)COCc2ccccc2)c2ccccc2[n+]1C (configuration not stated)	3	-1	1	21	-3	.	.	.	.	.
